{"source": "ChEMBL document CHEMBL4480454", "about": "“Parvifoline Derivatives as Tubulin Polymerization Inhibitors” (J Nat Prod, 2019)", "key": {"Sus scrofa [1]": {"species_on_record": "Sus scrofa", "experiment": "Inhibition of porcine brain tubulin alpha/beta polymerization at 10 uM measured every minute for 90 mins relative to colchicine"}, "Sus scrofa [2]": {"species_on_record": "Sus scrofa", "experiment": "Inhibition of porcine brain tubulin alpha/beta polymerization at 50 uM measured every minute for 90 mins relative to colchicine"}, "Sus scrofa [3]": {"species_on_record": "Sus scrofa", "experiment": "Inhibition of porcine brain tubulin alpha/beta polymerization at 10 uM measured every minute for 60 mins relative to colchicine", "procedure,_shortened": "(§1)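 Turbidity assay with porcine brain α,β-tubulin (97%), final 2 mg/mL, in pH 6.9 buffer of 80.0 mM PIPES sesquisodium, 2.0 mM MgCl2, 0.5 mM EGTA and 1.0 mM GTP. Tubulin added at 0 °C to compound in DMSO, then A450 read every minute for 60 min at 37 °C. Time-zero reading subtracted. […] Triplicate; ANOVA with Tukey test.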"}, "Sus scrofa [4]": {"species_on_record": "Sus scrofa", "experiment": "Inhibition of porcine brain tubulin alpha/beta polymerization at 50 uM measured every minute for 60 mins relative to colchicine", "procedure,_shortened": "as §1"}, "Sus scrofa [5]": {"species_on_record": "Sus scrofa", "experiment": "Competitive inhibition of colchicine binding to porcine brain tubulin alpha/beta polymerization at 10 to 50 uM preincubated for 30 mins followed by 50 uM colchicine addition and measured after 60 mins by fluorescence assay", "procedure,_shortened": "(§2)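 Porcine brain α,β-tubulin (97%) in general buffer pH 6.9 (80.0 mM PIPES sesquisodium, 2.0 mM MgCl2, 0.5 mM EGTA), no GTP, final 1 mg/mL, added at 0 °C to compound in DMSO (final 10, 20, 50 μM). […] DMSO control included.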"}, "Sus scrofa [6]": {"species_on_record": "Sus scrofa", "experiment": "Competitive inhibition of colchicine binding to porcine brain tubulin alpha/beta polymerization at 10 to 50 uM preincubated for 30 mins followed by 5 uM colchicine addition and measured after 60 mins by fluorescence assay", "procedure,_shortened": "as §2"}, "HCT-116": {"system": "HCT-116", "experiment": "Cytotoxicity against human HCT116 cells assessed as reduction in cell viability after 72 hrs by SRB assay", "assay_type": "functional, cell-based", "settings": "HCT-116, 72 h"}, "HeLa": {"system": "HeLa", "experiment": "Cytotoxicity against human HeLa cells assessed as reduction in cell viability after 72 hrs by SRB assay", "assay_type": "functional, cell-based"}, "Sus scrofa [7]": {"species_on_record": "Sus scrofa", "experiment": "Induction of porcine brain tubulin alpha/beta polymerization at 10 uM measured every minute for 30 mins"}}, "note": "Calls of active or inactive are those of the source. The calls are words filed in the database; no cut-off is given here."}
{"smiles": "C/C1=C/c2cc(C)c(OC(=O)c3ccccc3)cc2[C@H](C)CCC1", "values": [{"measurement": "inhibition", "setting": "Sus scrofa [1]", "result": 35.4, "unit": "%"}, {"measurement": "inhibition", "setting": "Sus scrofa [2]", "result": 106, "unit": "%"}, {"measurement": "inhibition", "setting": "Sus scrofa [3]", "result": 38.7, "unit": "%"}, {"measurement": "inhibition", "setting": "Sus scrofa [4]", "result": 86.6, "unit": "%"}]}
{"smiles": "C/C1=C/CC[C@@H](C)c2cc(OC(=O)c3ccccc3)c(C)cc2C1", "values": [{"measurement": "inhibition", "setting": "Sus scrofa [1]", "result": 56.3, "unit": "%"}, {"measurement": "inhibition", "setting": "Sus scrofa [2]", "result": 58.9, "unit": "%"}, {"measurement": "inhibition", "setting": "Sus scrofa [3]", "result": 11.8, "unit": "%"}, {"measurement": "inhibition", "setting": "Sus scrofa [4]", "result": 46.2, "unit": "%"}]}
{"smiles": "Cc1cc2c(cc1O)[C@@]1(C)CC[C@H](O1)[C@H](C)C2", "values": [{"measurement": "inhibition", "setting": "Sus scrofa [1]", "result": 43.7, "unit": "%"}, {"measurement": "inhibition", "setting": "Sus scrofa [2]", "result": 67, "unit": "%"}, {"measurement": "inhibition", "setting": "Sus scrofa [3]", "result": 40.2, "unit": "%"}, {"measurement": "inhibition", "setting": "Sus scrofa [4]", "result": 66.3, "unit": "%"}]}
{"smiles": "Cc1cc2c(cc1O)[C@@]1(C)CCC[C@H](C)[C@@H]2O1", "values": [{"measurement": "inhibition", "setting": "Sus scrofa [1]", "result": 21.9, "unit": "%"}, {"measurement": "inhibition", "setting": "Sus scrofa [2]", "result": 62.5, "unit": "%"}, {"measurement": "inhibition", "setting": "Sus scrofa [3]", "result": 38.7, "unit": "%"}, {"measurement": "inhibition", "setting": "Sus scrofa [4]", "result": 76.1, "unit": "%"}]}
{"smiles": "Cc1cc2c(cc1O)[C@H](C)CC[C@@H]1O[C@]1(C)C2", "values": [{"measurement": "inhibition", "setting": "Sus scrofa [1]", "result": 46.9, "unit": "%"}, {"measurement": "inhibition", "setting": "Sus scrofa [5]", "result": "Active"}, {"measurement": "inhibition", "setting": "Sus scrofa [6]", "result": "inactive"}, {"measurement": "inhibition", "setting": "Sus scrofa [2]", "result": 44.7, "unit": "%"}, {"measurement": "inhibition", "setting": "Sus scrofa [3]", "result": 48.7, "unit": "%"}, {"measurement": "inhibition", "setting": "Sus scrofa [4]", "result": 33.6, "unit": "%"}]}
{"smiles": "COc1cc2c(c(OC)c1OC)-c1ccc(OC)c(=O)cc1[C@@H](NC(C)=O)CC2", "note": "[COLCHICINE]", "values": [{"measurement": "IC50", "setting": "HCT-116", "result": 40, "unit": "nM"}, {"measurement": "IC50", "setting": "HeLa", "result": 11, "unit": "nM"}]}
{"smiles": "Cc1cc2c(cc1OC(=O)c1ccccc1)[C@@]1(C)CC[C@H](O1)[C@H](C)C2", "values": [{"measurement": "inhibition", "setting": "Sus scrofa [2]", "result": 46.9, "unit": "%"}, {"measurement": "inhibition", "setting": "Sus scrofa [3]", "result": 26.1, "unit": "%"}, {"measurement": "inhibition", "setting": "Sus scrofa [4]", "result": 76.9, "unit": "%"}]}
{"smiles": "Cc1cc2c(cc1O)[C@H](C)CCC[C@]1(C)O[C@H]21", "values": [{"measurement": "inhibition", "setting": "Sus scrofa [1]", "result": 8.3, "unit": "%"}, {"measurement": "inhibition", "setting": "Sus scrofa [2]", "result": 36.9, "unit": "%"}, {"measurement": "inhibition", "setting": "Sus scrofa [3]", "result": 30.3, "unit": "%"}, {"measurement": "inhibition", "setting": "Sus scrofa [4]", "result": 19.3, "unit": "%"}]}
{"smiles": "Cc1cc2c(cc1OC(=O)c1ccccc1)[C@H](C)CC[C@@H]1O[C@]1(C)C2", "values": [{"measurement": "inhibition", "setting": "Sus scrofa [1]", "result": 47.9, "unit": "%"}, {"measurement": "inhibition", "setting": "Sus scrofa [2]", "result": 42.2, "unit": "%"}, {"measurement": "inhibition", "setting": "Sus scrofa [3]", "result": 30.3, "unit": "%"}, {"measurement": "inhibition", "setting": "Sus scrofa [4]", "result": 10.9, "unit": "%"}]}
{"smiles": "C/C1=C/c2cc(C)c(O)cc2[C@H](C)CCC1", "values": [{"measurement": "inhibition", "setting": "Sus scrofa [1]", "result": 58.1, "unit": "%"}, {"measurement": "inhibition", "setting": "Sus scrofa [2]", "result": 56.2, "unit": "%"}]}
{"smiles": "C/C1=C/CC[C@@H](C)c2cc(O)c(C)cc2C1", "values": [{"measurement": "inhibition", "setting": "Sus scrofa [1]", "result": 51, "unit": "%"}, {"measurement": "inhibition", "setting": "Sus scrofa [5]", "result": "Active"}, {"measurement": "Activity", "setting": "Sus scrofa [7]", "result": "Active"}, {"measurement": "inhibition", "setting": "Sus scrofa [6]", "result": "inactive"}, {"measurement": "inhibition", "setting": "Sus scrofa [2]", "result": 66.7, "unit": "%"}, {"measurement": "inhibition", "setting": "Sus scrofa [3]", "result": 24.4, "unit": "%"}, {"measurement": "inhibition", "setting": "Sus scrofa [4]", "result": 54.6, "unit": "%"}]}
{"smiles": "Cc1cc2c(cc1OC(=O)c1ccccc1)[C@H](C)CCC[C@]1(C)O[C@H]21", "values": [{"measurement": "inhibition", "setting": "Sus scrofa [1]", "result": 97.9, "unit": "%"}, {"measurement": "inhibition", "setting": "Sus scrofa [5]", "result": "inactive"}, {"measurement": "IC50", "setting": "HCT-116", "result": 5000, "unit": "nM"}, {"measurement": "inhibition", "setting": "Sus scrofa [6]", "result": "inactive"}, {"measurement": "inhibition", "setting": "Sus scrofa [2]", "result": 78.5, "unit": "%"}, {"measurement": "IC50", "setting": "HeLa", "result": 3300, "unit": "nM"}, {"measurement": "inhibition", "setting": "Sus scrofa [3]", "result": 89.9, "unit": "%"}, {"measurement": "inhibition", "setting": "Sus scrofa [4]", "result": 51.8, "unit": "%"}]}
{"smiles": "Cc1cc2c(cc1OC(=O)c1ccccc1)[C@@]1(C)CCC[C@H](C)[C@@H]2O1", "values": [{"measurement": "inhibition", "setting": "Sus scrofa [1]", "result": 2.1, "unit": "%"}, {"measurement": "inhibition", "setting": "Sus scrofa [2]", "result": -5.7, "unit": "%"}, {"measurement": "inhibition", "setting": "Sus scrofa [3]", "result": 9.2, "unit": "%"}, {"measurement": "inhibition", "setting": "Sus scrofa [4]", "result": -3.4, "unit": "%"}]}
